Key:
[1] = biological target: T1, Cyclin-dependent kinase 2/cyclin A (Homo sapiens, UniProt P24941); assay: (§1) Inhibition of Cyclin-dependent kinase 2-Cyclin A3 at 10 uM; assay type: protein-complex assay
Summary of the method: (§2)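 Human CDK2/cyclin A kinase inhibition assay run by an earlier-published method. Solubility limited the highest concentration that could be tested to 10 µM.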

[2] = biological target: Cyclin-dependent kinase 1/cyclin B (starfish); assay: Inhibition of Cyclin-dependent kinase 1-cyclin B at 10 uM
[3] = biological target: Cyclin-dependent kinase 1/cyclin B (Homo sapiens, UniProt P06493); assay: Inhibitory activity against cyclin-dependent kinase 1-cyclin B.; assay type: protein-complex assay
Summary of the method: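 CDK1/cyclin B1 enzyme from starfish (Marthasterias glacialis) oocytes; kinase inhibition assayed by a method from earlier work.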

[4] = biological target: T1, Cyclin-dependent kinase 2/cyclin A; assay: Inhibition of cyclin-dependent kinase 2-cyclin A3 (CDK2); assay type: protein-complex assay
[5] = biological target: T2, Cyclin-dependent kinase 2/cyclin A (Homo sapiens) (UniProt P24941+P20248+P78396); assay: Inhibition of cyclin-dependent kinase 2/Cyclin A3 at 10 uM; assay type: protein-complex assay; summary of the method: as §2
[6] = tested on: Cyclin-dependent kinase 1/cyclin B (starfish); assay: Inhibition of Cyclin-dependent kinase 1-cyclin B at 10 uM; settings: Asteroidea
[7] = biological target: T1, Cyclin-dependent kinase 2/cyclin A; assay: Inhibition of Cyclin-dependent kinase 2-Cyclin A3 at 100 uM; assay type: protein-complex assay
[8] = biological target: Cyclin-dependent kinase 1/cyclin B (starfish); assay: Inhibition of Cyclin-dependent kinase 1-cyclin B at 100 uM
[9] = biological target: T2, Cyclin-dependent kinase 2/cyclin A (Homo sapiens); assay: as §1; assay type: protein-complex assay; summary of the method: as §2
[10] = biological target: Cyclin-dependent kinase 1/cyclin B (Homo sapiens) (UniProt P06493+P14635+Q8WWL7+O95067); assay: Inhibition of cyclin-dependent kinase 1/Cyclin B at 10 uM; assay type: protein-complex assay; settings: Marthasterias glacialis
Summary of the method: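 Starfish (Marthasterias glacialis) oocyte CDK1/cyclin B1 kinase inhibition assay run by an earlier-published method. Solubility limited the highest concentration that could be tested to 10 µM.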

SMILES	IC50 [3]	IC50 [4]	further results
COC(=O)c1ccc(Nc2nc(OCC3CCCCC3)c3nc[nH]c3n2)cc1			IC50 [1]: 25000 nM; IC50 [2]: 66000 nM
COc1cc(Nc2nc(OCC3CCCCC3)c3[nH]cnc3n2)ccc1S(N)(=O)=O	103 nM		
NS(=O)(=O)c1cccc(Nc2nc(OCC3CCCCC3)c3nc[nH]c3n2)c1	240 nM		
OCCNc1nc(OCC2CCCCC2)c2[nH]cnc2n1	3200 nM	2800 nM	
NS(=O)(=O)c1ccc(CNc2nc(OCC3CCCCC3)c3[nH]cnc3n2)s1	5700 nM	5000 nM	
CC(C)[C@H](CO)Nc1nc(OCC2CCCCC2)c2[nH]cnc2n1			inhibition [5]: 20%; inhibition [6]: 2%
CSc1cccc(Nc2nc(OCC3CCCCC3)c3nc[nH]c3n2)c1	2400 nM		
COc1ccc(Oc2nc(OCC3CCCCC3)c3[nH]cnc3n2)cc1			IC50 [7]: 42000 nM; IC50 [8]: 10000 nM
CNC(=O)c1ccc(Nc2nc(OCC3CCCCC3)c3nc[nH]c3n2)cc1	400 nM	200 nM	
CNc1nc(OCC2CCCCC2)c2[nH]cnc2n1	5300 nM	5000 nM	
CN(C)S(=O)(=O)c1ccc(Nc2nc(OCC3CCCCC3)c3nc[nH]c3n2)cc1	77 nM		
Fc1ccc(Nc2nc(OCC3CCCCC3)c3[nH]cnc3n2)cc1Cl			inhibition [9]: 68%; inhibition [6]: 73%
Clc1cc(Cl)cc(Nc2nc(OCC3CCCCC3)c3[nH]cnc3n2)c1	13000 nM	12000 nM	
CC[C@@H](CO)Nc1nc(OCC2CCCCC2)c2[nH]cnc2n1			inhibition [9]: 52%; inhibition [6]: 29%
CCNc1nc(OCC2CCCCC2)c2[nH]cnc2n1	3300 nM	2800 nM	
Fc1cccc(Nc2nc(OCC3CCCCC3)c3[nH]cnc3n2)c1			inhibition [9]: 62%; inhibition [6]: 69%
Fc1nc(OCC2CCCCC2)c2[nH]cnc2n1			inhibition [9]: 4%; inhibition [6]: 7%
CC(C)Nc1nc(OCC2CCCCC2)c2[nH]cnc2n1	2000 nM	1200 nM	
Clc1nc(OCC2CCCCC2)c2[nH]cnc2n1			inhibition [9]: 5%; inhibition [6]: 6%
O=C(O)c1ccc(Nc2nc(OCC3CCCCC3)c3nc[nH]c3n2)cc1	1000 nM	800 nM	
c1ccc(Nc2nc(OCC3CCCCC3)c3nc[nH]c3n2)cc1	1600 nM		
CN(C)c1nc(OCC2CCCCC2)c2[nH]cnc2n1			inhibition [9]: 31%; inhibition [6]: 27%
CSc1ccc(Nc2nc(OCC3CCCCC3)c3[nH]cnc3n2)cc1			inhibition [9]: 18%; inhibition [6]: 10%
NS(=O)(=O)c1ccc(NNc2nc(OCC3CCCCC3)c3[nH]cnc3n2)cc1	8900 nM	4300 nM	
CNS(=O)(=O)c1ccc(Nc2nc(OCC3CCCCC3)c3nc[nH]c3n2)cc1	9 nM		
CC(C)[C@@H](CO)Nc1nc(OCC2CCCCC2)c2[nH]cnc2n1			inhibition [9]: 19%; inhibition [6]: 1%
Fc1ccc(Nc2nc(OCC3CCCCC3)c3[nH]cnc3n2)cc1			inhibition [9]: 27%; inhibition [6]: 20%
CC[C@H](CO)Nc1nc(OCC2CCCCC2)c2[nH]cnc2n1			inhibition [9]: 62%; inhibition [6]: 43%
c1csc(CNc2nc(OCC3CCCCC3)c3[nH]cnc3n2)c1	700 nM	1700 nM	

Now from value to molecule, other results behind:

IC50 [3]	IC50 [4]	SMILES	further results
300 nM		N#CCc1ccc(Nc2nc(OCC3CCCCC3)c3[nH]cnc3n2)cc1	
300 nM		OCc1cccc(Nc2nc(OCC3CCCCC3)c3[nH]cnc3n2)c1	
2200 nM		COc1cccc(Nc2nc(OCC3CCCCC3)c3[nH]cnc3n2)c1	
140 nM	130 nM	NC(=O)Cc1ccc(Nc2nc(OCC3CCCCC3)c3nc[nH]c3n2)cc1	
790 nM		COc1ccc(Nc2nc(OCC3CCCCC3)c3[nH]cnc3n2)cc1	
5300 nM		Brc1cccc(Nc2nc(OCC3CCCCC3)c3[nH]cnc3n2)c1	
600 nM		CN(C)C(=O)c1ccc(Nc2nc(OCC3CCCCC3)c3[nH]cnc3n2)cc1	
37000 nM	52000 nM	CCc1cccc(Nc2nc(OCC3CCCCC3)c3[nH]cnc3n2)c1	inhibition [10]: 32%; inhibition [9]: 37%
500 nM		CC(=O)c1ccc(Nc2nc(OCC3CCCCC3)c3[nH]cnc3n2)cc1	
200 nM		C[S+]([O-])c1ccc(Nc2nc(OCC3CCCCC3)c3[nH]cnc3n2)cc1 (stereo unspecified)	

Reference: ChEMBL document CHEMBL1138832, “N2-substituted O6-cyclohexylmethylguanine derivatives: potent inhibitors of cyclin-dependent kinases 1 and 2” (J Med Chem, 2004)
